Experimental findings from ChEMBL document CHEMBL5500359, “Identification of a new bisindolinone arresting IGROV1 cells proliferation” (Eur J Med Chem, 2024) are described below.

Assay [1] concerns Panel NCI-60 (60 carcinoma cell lines). As to the kind of experiment: Cell growth inhibition of human Panel NCI-60 (60 carcinoma cell lines) incubated for 48 hrs by SRB assay. Format: functional. The method, boiled down: (§1)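 NCI-60 five-concentration screen: lines seeded 5×10^3–4×10^4 cells/well depending on line; compound diluted in fresh medium at scalar concentrations 0–100 or 0–1000 μM; 48 h exposure, in situ fixation, sulforhodamine B protein staining, optical density read; GI50, TGI and LC50 per NCI procedures; panel mean = mean graph midpoint.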
(In general: In SRB staining, fixed cells bind dye roughly in proportion to their protein.)

Assay [2] deals with NSCLC. In words: Cell growth inhibition of human NSCLC cells incubated for 48 hrs by SRB assay. Format: functional. The method, boiled down: as §1
In assay [3] the test system is Panel NCI-60 (60 carcinoma cell lines). In words: Cytostatic activity against human Panel NCI-60 (60 carcinoma cell lines) incubated for 48 hrs by SRB assay. Format: functional. The method, boiled down: as §1
Assay [4] relates to CNS carcinoma cell. As to the kind of experiment: Cytostatic activity against human CNS carcinoma cells incubated for 48 hrs by SRB assay. Format: functional. The method, boiled down: as §1
Assay [5] has as its system Melanoma cell line. In words: Cell growth inhibition of human Melanoma cells incubated for 48 hrs by SRB assay. Format: functional. The method, boiled down:
as §1

Assay [6] relates to Renal cancer cell line. In words: Cell growth inhibition of human Renal cancer cells incubated for 48 hrs by SRB assay. Type of assay: functional. The method, boiled down: as §1
The subject of assay [7] is Colon carcinoma cell. In words: Cytostatic activity against human Colon carcinoma cells incubated for 48 hrs by SRB assay. Format: functional. The method, boiled down:
as §1

The test system of assay [8] is Melanoma cell line. As to the kind of experiment: […] against human Melanoma cells incubated for 48 hrs by SRB assay. Type of assay: functional. The settings on record: read-out: LC50 (the source's name). The method, boiled down: (§2)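 NCI DTP five-concentration screen. Cells were seeded at 5 × 10³–4 × 10⁴ cells/well, depending on the line. Compounds were diluted in fresh medium and added at scalar concentrations over 0–1000 µM or 0–100 µM. After 48 h the cells were fixed in situ, stained with sulforhodamine B, and optical density was read. GI50, TGI and LC50 were derived by NCI procedures, and the panel mean is the mean graph midpoint.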

Assay [9] can be described thus: Cell growth inhibition of human Leukemia cancer cells incubated for 48 hrs by SRB assay. Type of assay: functional. The method, boiled down:
as §1

The test system of assay [10] is Prostatic carcinoma cell. As to the kind of experiment: Cell growth inhibition of human Prostate carcinoma cells incubated for 48 hrs by SRB assay. Format: functional. The method, boiled down:
as §1

The test system of assay [11] is CNS carcinoma cell. As to the kind of experiment: Cell growth inhibition of human CNS carcinoma cells incubated for 48 hrs by SRB assay. Format: functional. The method, boiled down: as §1
Assay [12] relates to Ovarian cancer cell line. In words: Cytostatic activity against human Ovarian cancer cells incubated for 48 hrs by SRB assay. Format: functional. The method, boiled down: as §1
Assay [13] relates to Renal cancer cell line. In words: Cytostatic activity against human Renal cancer cells incubated for 48 hrs by SRB assay. Type of assay: functional. The method, boiled down:
as §1

The subject of assay [14] is Breast cancer cell line. As to the kind of experiment: Cytostatic activity against human Breast cancer cells incubated for 48 hrs by SRB assay. Type of assay: functional. The method, boiled down: as §1
The test system of assay [15] is Breast cancer cell line. As to the kind of experiment: Cell growth inhibition of human Breast cancer cells incubated for 48 hrs by SRB assay. Format: functional. The settings on record: read-out: LC50 (the source's name). The method, boiled down: as §2
Assay [16] can be described thus: Cytostatic activity against human Leukemia cancer cells incubated for 48 hrs by SRB assay. Format: functional, Leukemia cell. The method, boiled down: as §1
In assay [17] the test system is Ovarian cancer cell line. In words: Cytotoxicity against human Ovarian cancer cells incubated for 48 hrs by SRB assay. Format: functional. The method, boiled down: as §1
Assay [18] deals with Colon carcinoma cell. As to the kind of experiment: Cytotoxicity against human Colon carcinoma cells incubated for 48 hrs by SRB assay. Type of assay: functional. The method, boiled down:
as §1

In assay [19] the test system is Breast cancer cell line. As to the kind of experiment: Cytotoxicity against human Breast cancer cells incubated for 48 hrs by SRB assay. Type of assay: functional. The method, boiled down: as §1

The term GI50 denotes the concentration that inhibits growth by half. A word on the TGI: it is the concentration at which net growth stops. Read a high TGI as lower sensitivity of the cells. In the case of `COc1cc2c(c(OC)c1OC)/C(=C\c1ccc3ccc4ccc(/C=C5/C(=O)Nc6cc(OC)c(OC)c(OC)c65)nc4c3n1)C(=O)N2`, the GI50 in [1] is 12.9 µM; in assay [6], 26.3 µM; in assay [9], 4.27 µM; in assay [11], 13.8 µM. Besides, the GI in assay [2] stood at 14.45 µM; in assay [3] it was 70.79 µM; in [4], 67.61 µM; in assay [5], 18.62 µM; in assay [10], 3.39 µM; in [13], 74.13 µM. Further, the TGI in assay [7] turned out to be 5.23 µM; in assay [12] it was 93.3 µM; in assay [14], 64.6 µM. In addition, the results for the CC50 in assay [8] and in assay [15] were 85.1 µM and 10 µM, respectively.

Take `O=C1Nc2ccc(Cl)cc2/C1=C\c1ccc2ccc3ccc(/C=C4/C(=O)Nc5ccc(Cl)cc54)nc3c2n1`: the concentration for 50% growth inhibition (GI50) in assay [1] worked out at 2.63 µM; in assay [6], 2.29 µM; in assay [9] it was 3.09 µM; in assay [11], 2.15 µM. Further, the GI in [16] stood at 83.18 µM; in assay [2], 2.57 µM; in assay [3], 18.2 µM; in [4], 9.33 µM; in [5], 2.19 µM; in assay [17], 69.18 µM. Moreover, the GI came out at 2.45 µM in [10], 31.62 µM in assay [18] and 17.38 µM in [13]. For the same compound, the total growth inhibition concentration (TGI) in assay [7] stood at 7.41 µM; in assay [12], 29.5 µM; in [14], 29.5 µM. Further, the values for the CC50 in assay [8] and in assay [15] were 11.5 µM and 3.09 µM, respectively.

For `COc1ccc2c(c1)/C(=C\c1ccc3ccc4ccc(/C=C5/C(=O)N(C)c6ccc(OC)cc65)nc4c3n1)C(=O)N2C`, the GI50 in assay [1] is 2.63 µM; in assay [6] it was 2.34 µM; in assay [9], 3.16 µM; in [11], 3.16 µM. Also, the GI in assay [16] is 56.23 µM; in assay [19], 64.57 µM; in [2] it was 2.57 µM; in assay [3], 12.88 µM; in assay [4], 17.78 µM; in assay [5], 2.14 µM. Moreover, the GI in [17] was 89.13 µM; in [10], 2.57 µM; in assay [18] it was 13.49 µM; in assay [13] it was 5.89 µM. The TGI in assay [7] amounted to 6.31 µM; in assay [12], 28.2 µM; in [14] it was 18.6 µM. The results for the CC50 in assay [8] and in assay [15] were 4.79 µM and 3.09 µM, respectively.

Take `CC[C@]1(O)C[C@H]2CN(CCc3c([nH]c4ccccc34)[C@@](C(=O)OC)(c3cc4c(cc3OC)N(C=O)[C@H]3[C@@](O)(C(=O)OC)[C@H](OC(C)=O)[C@]5(CC)C=CCN6CC[C@]43[C@@H]65)C2)C1` [VINCRISTINE]: the GI50 in assay [1] worked out at 0.2 µM; in [6], 0.32 µM; in [9], 0.1 µM; in [11], 0.13 µM. The GI in [2] turned out to be 0.25 µM; in [5] it was 0.16 µM; in [10], 0.13 µM. For the same compound, the CC50 in assay [15] was determined as 0.32 µM.

Consider `CN(C)c1ccc2[nH]c(Cl)c(/C=C3/C(=O)N(C)c4cc5c(cc43)/C(=C\c3c(Cl)[nH]c4ccc(N(C)C)cc34)C(=O)N5C)c2c1`, for which the GI50 is 14.5 µM in assay [1], 9.77 µM in assay [6], 17 µM in assay [9] and 7.08 µM in [11]. Further, the GI in assay [2] came out at 18.2 µM; in assay [5], 27.54 µM; in assay [10], 10.72 µM. Besides, the CC50 in assay [15] stood at 4.17 µM.

Consider `COc1cc2c(cc1C)NC(=O)/C2=C/c1ccc2ccc3ccc(/C=C4/C(=O)Nc5cc(C)c(OC)cc54)nc3c2n1`, for which the GI50 stood at 5.13 µM in assay [1], 6.31 µM in assay [6], 2.51 µM in [9] and 8.51 µM in assay [11]. Besides, the GI in [16] is 22.91 µM; in [2], 6.76 µM; in assay [3] it was 26.3 µM; in assay [4], 40.74 µM; in assay [5], 6.03 µM; in [17], 77.62 µM. The GI in assay [10] was found to be 2.95 µM; in [18] it was 46.77 µM; in assay [13], 29.51 µM. The values for the TGI in [7], in assay [12] and in assay [14] were 10.2 µM, 38.9 µM and 25.7 µM, respectively. Also, the CC50 in assay [8] was found to be 17.8 µM; in [15], 3.98 µM.
